# In ChEMBL document CHEMBL1122207, “Antitumor agents. 2. Bisguanylhydrazones of anthracene-9,10-dicarboxaldehydes” (1982):
# What was measured:
# Assay type in all cases: functional
# Mus musculus [1] = organism: Mus musculus; test: Cures is the number of survivors of the total treated mice (20) with B-16 melanoma, at 60 days.
# How it was run: (§1)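 BDF1 mice were implanted ip with a homogenate from 0.05 g of B-16 melanoma and dosed ip on days 1-9. Cures are survivors over total at 60 days.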
# Mus musculus [2] = organism: Mus musculus; test: Cures is the number of survivors of the total treated mice (6) with P-388 leukemia, at 30 days.
# How it was run: (§2)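 BDF1 or CDF1 mice given 10^6 ascitic P-388 leukemia cells ip, then treated ip on days 1, 5 and 9. Cures are survivors over total treated at 30 days.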
# Mus musculus [3] = organism: Mus musculus; test: Cures is the number of survivors of the total treated animals (12 mice) with P-388 leukemia, at 30 days.; how it was run: as §2
# Mus musculus [4] = organism: Mus musculus; test: Cures is the number of survivors of the total treated mice (8) with Colon 26, at 60 days.
# Mus musculus [5] = test: Percent increase in median life span of BDF1 mice with Colon 26 at dose 12.5 mg/kg administered intraperitoneally; 1, 5, 9 days of ip treatment relative to tumor inoculation; settings: BDF1, Colon 26, ip, 216 h, route intraperitoneal
# Mus musculus [6] = test: Percent increase in median life span of BDF1 mice with P-388 leukemia at dose 50 mg/kg administered intraperitoneally; range 25-91%; range 25-91%, 1, 5, 9 days of ip treatment relative to tumor inoculation; settings: BDF1, P388, ip, 216 h, route intraperitoneal
# How it was run: (§3)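 BDF1 or CDF1 mice given 10^6 ascitic leukemia cells ip, then dosed ip on days 1, 5 and 9. Read-out is percent increase in life span versus untreated controls. Cures were scored as survivors/total at 30 days; when cures reached 50% or more, the run was extended until a specific ILS could be calculated. T/C ≥125% counted as significant.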
# Mus musculus [7] = test: Percent increase in median life span of BDF1 mice with B-16 melanoma at dose 6 mg/kg administered intraperitoneally; range 100-167; 1-9 days of ip treatment relative to tumor inoculation; settings: BDF1, B16, ip, route intraperitoneal
# How it was run: (§4)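 BDF1 mice were implanted ip with a homogenate from 0.05 g of B-16 melanoma. Ip dosing ran on days 1-9, starting 24 h after implant, in dose-response studies following NCI protocols. The read-out was percent increase in life span (ILS). T/C ≥125% was taken as significant.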
# Mus musculus [8] = test: Percent increase in median life span of BDF1 mice with advanced L-1210 leukemia administered intraperitoneally; treatment day +2 ip
# Mus musculus [9] = test: Percent increase in median life span of BDF1 mice with advanced P-388 leukemia at dose 25 mg/kg administered intraperitoneally; 4, 8, 12 days of ip treatment relative to tumor inoculation; settings: P388, ip, 288 h, route intraperitoneal
# Mus musculus [10] = organism: Mus musculus; test: Cures is the number of survivors of the total treated mice (6) with advanced L-1210 leukemia, at 30 days.
# How it was run: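 Advanced L-1210 leukemia, with ip treatment on days 5, 9 and 13 relative to tumor inoculation.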
# Mus musculus [11] = organism: Mus musculus; test: Cures is the number of survivors of the total treated mice (10) with B-16 melanoma, at 60 days.; how it was run: as §1
# Mus musculus [12] = test: Percent increase in median life span of BDF1 mice with Colon 26 at dose 25 mg/kg administered intraperitoneally; 1, 5, 9 days of ip treatment relative to tumor inoculation; settings: BDF1, Colon 26, ip, 216 h, route intraperitoneal
# Mus musculus [13] = test: Percent increase in median life span of BDF1 mice with P-388 leukemia at dose 100 mg/kg administered intraperitoneally; 1, 5, 9 days of ip treatment relative to tumor inoculation; settings: BDF1, P388, ip, 216 h, route intraperitoneal; how it was run: as §3
# Mus musculus [14] = test: Percent increase in median life span of BDF1 mice with advanced L-1210 leukemia at dose 200 mg/kg administered intraperitoneally; treatment day +2 iv; settings: L1210
# Mus musculus [15] = test: Percent increase in median life span of BDF1 mice with madison lung 109 leukemia administered intraperitoneally
# Mus musculus [16] = test: Percent increase in median life span of BDF1 mice with B-16 melanoma at dose 25 mg/kg administered intraperitoneally; 1-9 days of ip treatment relative to tumor inoculation; settings: BDF1, B16, ip, route intraperitoneal; how it was run: as §4
# Mus musculus [17] = test: Percent tumor inhibition at non-lethal dose was determined in BDF1 mice with madison lung 109 leukemia; 1, 5, 9 days of sc treatment relative to tumor inoculation
# Mus musculus [18] = organism: Mus musculus; test: Cures is the number of survivors of the total treated mice (9) with P-388 leukemia, at 30 days.; how it was run: as §2
# Mus musculus [19] = test: Percent increase in median life span of BDF1 mice with P-388 leukemia at dose 12.5 mg/kg administered intraperitoneally; settings: BDF1, P388, ip, route intraperitoneal
# Mus musculus [20] = test: Percent increase in median life span of BDF1 mice with B-16 melanoma at dose 1.5 mg/kg administered intraperitoneally; settings: BDF1, B16, ip, route intraperitoneal; how it was run: as §4
# Mus musculus [21] = organism: Mus musculus; test: Anticancer activity measured as the number of survivors of the total treated mice with P-388 leukemia at 30 days.; how it was run: as §2
# Mus musculus [22] = test: Percent increase in median life span of BDF1 mice with P-388 leukemia at dose 300 mg/kg administered intraperitoneally; settings: BDF1, P388, ip, route intraperitoneal
# Mus musculus [23] = test: Percent increase in median life span of BDF1 mice with B-16 melanoma at dose 300 mg/kg administered intraperitoneally; settings: BDF1, B16, ip, route intraperitoneal; how it was run: as §4
# Mus musculus [24] = organism: Mus musculus; test: Cures is the number of survivors of the total treated mice (12) with P-388 leukemia, at 30 days.; how it was run: as §2
# Mus musculus [25] = organism: Mus musculus; test: Cures is the number of survivors of the total treated mice (6) with L-1210 leukemia, at 30 days.
# Mus musculus [26] = organism: Mus musculus; test: Cures is the number of survivors of the total treated mice (10) with advanced B-16 melanoma, at 30 days.
# Mus musculus [27] = organism: Mus musculus; test: Cures is the number of survivors of the total treated mice (10) with Colon 26, at 60 days.
# Mus musculus [28] = test: Percent increase in median life span of BDF1 mice with B-16 melanoma at dose 6.25 mg/kg administered intraperitoneally; 1-9 days of ip treatment relative to tumor inoculation; settings: BDF1, B16, ip, route intraperitoneal; how it was run: as §4
# Mus musculus [29] = test: Percent increase in median life span of BDF1 mice with Colon 26 at dose 6.2 mg/kg administered intraperitoneally; 1, 5, 9 days of ip treatment relative to tumor inoculation; settings: BDF1, Colon 26, ip, 216 h, route intraperitoneal
# Mus musculus [30] = test: Percent increase in median life span of BDF1 mice with L-1210 leukemia at dose 3.1 mg/kg administered intraperitoneally; 1, 5, 9 days of ip treatment relative to tumor inoculation; settings: BDF1, L1210, ip, 216 h, route intraperitoneal; how it was run: as §3
# Mus musculus [31] = test: Percent increase in median life span of BDF1 mice with P-388 leukemia at dose 12.5 mg/kg administered intraperitoneally; range 90-100%; range 90-100%, 1, 5, 9 days of ip treatment relative to tumor inoculation; settings: BDF1, P388, ip, 216 h, route intraperitoneal; how it was run: as §3
# Mus musculus [32] = test: Percent increase in median life span of BDF1 mice with advanced B-16 melanoma at dose 12.5 mg/kg administered intraperitoneally; 5, 9, 13 days of ip treatment relative to tumor inoculation; settings: BDF1, B16, ip, 312 h, route intraperitoneal
# Mus musculus [33] = organism: Mus musculus; test: Cures is the number of survivors of the total treated mice (24) with P-388 leukemia, at 30 days.; how it was run: as §2
# Mus musculus [34] = organism: Mus musculus; test: Cures is the number of survivors of the total treated mice (26) with Colon 26, at 60 days.
# Mus musculus [35] = test: Cures is the number of survivors of the total treated mice (6) with advanced L-1210 leukemia, at 30 days; treatment day +2 iv
# How it was run: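 Advanced L-1210 leukemia, treated iv once on day +2 relative to tumor inoculation.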
# Mus musculus [36] = test: Percent increase in median life span of BDF1 mice with L-1210 leukemia at dose 25 mg/kg administered intraperitoneally; 1, 5, 9 days of ip treatment relative to tumor inoculation; settings: BDF1, L1210, ip, 216 h, route intraperitoneal; how it was run: as §3
# Mus musculus [37] = test: Percent increase in median life span of BDF1 mice with advanced B-16 melanoma at dose 25 mg/kg administered intraperitoneally; 5, 9, 13 days of ip treatment relative to tumor inoculation; settings: B16, ip, 312 h, route intraperitoneal
# Mus musculus [38] = test: Percent increase in median life span of BDF1 mice with P-388 leukemia at dose 25 mg/kg administered intraperitoneally; 1, 5, 9 days of ip treatment relative to tumor inoculation; settings: BDF1, P388, ip, 216 h, route intraperitoneal; how it was run: as §3
# Mus musculus [39] = test: Percent increase in median life span of BDF1 mice with advanced L-1210 leukemia at dose 50 mg/kg administered intraperitoneally; treatment day +2 iv; settings: L1210
# Mus musculus [40] = test: Percent increase in median life span of BDF1 mice with B-16 melanoma at dose 12 mg/kg administered intraperitoneally; Range 144-145%, 1-9 days of ip treatment relative to tumor inoculation; settings: BDF1, B16, ip, route intraperitoneal; how it was run: as §4
# Mus musculus [41] = organism: Mus musculus; test: Cures is the number of survivors of the total treated mice (5) with L-1210 leukemia, at 30 days.
# Mus musculus [42] = organism: Mus musculus; test: Cures is the number of survivors of the total treated mice (6) with P-388 leukemia, at 60 days.
# Mus musculus [43] = test: Percent increase in median life span of BDF1 mice with B-16 melanoma at dose 0.8 mg/kg administered intraperitoneally; settings: BDF1, B16, ip, route intraperitoneal; how it was run: as §4
# Mus musculus [44] = test: Percent increase in median life span of BDF1 mice with P-388 leukemia at dose 5 mg/kg administered intraperitoneally; settings: BDF1, P388, ip, route intraperitoneal
smiles,measurement,setting,value
Cl.Cl.N=C(NCc1ccco1)N/N=C/c1c2ccccc2c(/C=N/NC(=N)NCc2ccco2)c2ccccc12,Cures,Mus musculus [1],6
same,Cures,Mus musculus [2],0
same,Cures,Mus musculus [3],0
same,Cures,Mus musculus [4],0
same,ILS at 12.5 mg/kg,Mus musculus [5],109%
same,ILS at 50 mg/kg,Mus musculus [6],91%
same,ILS at 6 mg/kg,Mus musculus [7],167%
same,ILS,Mus musculus [8],<25%
same,ILS at 25 mg/kg,Mus musculus [9],56%
CC1(C)CN=C(N/N=C/c2c3ccccc3c(/C=N/NC3=NCC(C)(C)CN3)c3ccccc23)NC1.Cl.Cl,Cures,Mus musculus [10],0
same,Cures,Mus musculus [4],0
same,Cures,Mus musculus [11],4
same,ILS at 25 mg/kg,Mus musculus [12],153%
same,ILS at 100 mg/kg,Mus musculus [13],205%
same,ILS at 200 mg/kg,Mus musculus [14],29%
same,ILS at 25 mg/kg,Mus musculus [9],88%
same,ILS,Mus musculus [15],<25%
same,ILS at 25 mg/kg,Mus musculus [16],143%
same,Inhibition,Mus musculus [17],31%
C(=N\NC1=NCC2(CC2)CN1)/c1c2ccccc2c(/C=N/NC2=NCC3(CC3)CN2)c2ccccc12.Cl.Cl,Cures,Mus musculus [18],1
same,Cures,Mus musculus [11],4
same,ILS at 12.5 mg/kg,Mus musculus [19],100%
same,ILS at 1.5 mg/kg,Mus musculus [20],127%
N/C(S)=N/N=C/c1c2ccccc2c(/C=N/N=C(\N)S)c2ccccc12,Cures,Mus musculus [21],0
same,ILS at 300 mg/kg,Mus musculus [22],71%
same,ILS at 300 mg/kg,Mus musculus [23],0%
Cl.Cl.Clc1ccc2c(/C=N/NC3=NCCN3)c3ccccc3c(/C=N/NC3=NCCN3)c2c1,Cures,Mus musculus [24],2
same,Cures,Mus musculus [25],0
same,Cures,Mus musculus [26],0
same,Cures,Mus musculus [11],4
same,Cures,Mus musculus [27],1
same,ILS at 6.25 mg/kg,Mus musculus [28],206%
same,ILS at 6.2 mg/kg,Mus musculus [29],100%
same,ILS at 3.1 mg/kg,Mus musculus [30],37%
same,ILS at 12.5 mg/kg,Mus musculus [31],95%
same,ILS at 12.5 mg/kg,Mus musculus [32],32%
C/N=C(\N)N/N=C/c1c2ccccc2c(/C=N/N/C(N)=N/C)c2ccccc12,Cures,Mus musculus [1],8
same,Cures,Mus musculus [33],6
same,Cures,Mus musculus [34],2
same,Cures,Mus musculus [2],1
same,Cures,Mus musculus [26],5
same,Cures,Mus musculus [35],0
same,ILS at 12.5 mg/kg,Mus musculus [5],129%
same,ILS at 25 mg/kg,Mus musculus [36],62%
same,ILS at 25 mg/kg,Mus musculus [37],62%
same,ILS at 25 mg/kg,Mus musculus [38],157%
same,ILS at 50 mg/kg,Mus musculus [39],50%
same,ILS at 25 mg/kg,Mus musculus [9],108%
same,ILS,Mus musculus [15],53%
same,ILS at 12 mg/kg,Mus musculus [40],145%
same,Inhibition,Mus musculus [17],89%
same,Cures,Mus musculus [41],0
COc1cccc2c1C(=O)c1c(O)c3c(c(O)c1C2=O)C[C@@](O)(C(=O)CO)C[C@@H]3O[C@H]1C[C@H](N)[C@H](O)[C@H](C)O1 [DOXORUBICIN],Cures,Mus musculus [1],18
same,Cures,Mus musculus [42],1
same,ILS at 0.8 mg/kg,Mus musculus [43],275%
same,ILS at 5 mg/kg,Mus musculus [44],159%
